Reference: ChEMBL document CHEMBL3632513, “Synthesis of donepezil-based multifunctional agents for the treatment of Alzheimer's disease” (Bioorg Med Chem Lett, 2015)
Values after ≈ are worked out from the molar mass of the structure shown. Active and inactive are the calls of the source. The rule behind the calls is not given here.

How the values were obtained:
[1] = Antioxidant activity assessed as DPPH scavenging activity at 10 to 60 ug/ml after 30 mins
Acetylcholinesterase = Acetylcholinesterase (Electrophorus electricus, UniProt O42275); assay: Inhibition of electric eel AChE using acetylthiocholine iodide as substrate preincubated for 15 mins by Ellman's method
Acetylcholinesterase, sequence (O42275 whole entry): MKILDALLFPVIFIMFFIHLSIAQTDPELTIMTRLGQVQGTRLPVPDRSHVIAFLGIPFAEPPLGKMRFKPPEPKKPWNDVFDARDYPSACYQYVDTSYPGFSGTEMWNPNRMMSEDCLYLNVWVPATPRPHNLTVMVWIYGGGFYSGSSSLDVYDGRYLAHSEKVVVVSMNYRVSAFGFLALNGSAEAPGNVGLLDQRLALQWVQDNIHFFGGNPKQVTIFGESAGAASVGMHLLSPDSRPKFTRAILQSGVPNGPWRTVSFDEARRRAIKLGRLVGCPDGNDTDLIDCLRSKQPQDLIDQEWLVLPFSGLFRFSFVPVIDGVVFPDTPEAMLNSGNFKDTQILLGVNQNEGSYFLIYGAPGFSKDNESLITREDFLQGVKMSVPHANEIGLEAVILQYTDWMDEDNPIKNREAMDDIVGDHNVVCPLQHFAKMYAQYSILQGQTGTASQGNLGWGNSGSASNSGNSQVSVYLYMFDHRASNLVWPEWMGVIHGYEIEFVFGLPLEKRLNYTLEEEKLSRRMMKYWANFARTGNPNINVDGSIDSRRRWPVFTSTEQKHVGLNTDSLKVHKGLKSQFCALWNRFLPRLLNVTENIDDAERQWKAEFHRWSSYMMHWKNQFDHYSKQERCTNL

Cholinesterase = Cholinesterase (Equus caballus, UniProt P81908); assay: Inhibition of equine serum BuChE using butyrylthiocholine iodide as substrate preincubated for 15 mins by Ellman's method
Cholinesterase, sequence (P81908 whole entry): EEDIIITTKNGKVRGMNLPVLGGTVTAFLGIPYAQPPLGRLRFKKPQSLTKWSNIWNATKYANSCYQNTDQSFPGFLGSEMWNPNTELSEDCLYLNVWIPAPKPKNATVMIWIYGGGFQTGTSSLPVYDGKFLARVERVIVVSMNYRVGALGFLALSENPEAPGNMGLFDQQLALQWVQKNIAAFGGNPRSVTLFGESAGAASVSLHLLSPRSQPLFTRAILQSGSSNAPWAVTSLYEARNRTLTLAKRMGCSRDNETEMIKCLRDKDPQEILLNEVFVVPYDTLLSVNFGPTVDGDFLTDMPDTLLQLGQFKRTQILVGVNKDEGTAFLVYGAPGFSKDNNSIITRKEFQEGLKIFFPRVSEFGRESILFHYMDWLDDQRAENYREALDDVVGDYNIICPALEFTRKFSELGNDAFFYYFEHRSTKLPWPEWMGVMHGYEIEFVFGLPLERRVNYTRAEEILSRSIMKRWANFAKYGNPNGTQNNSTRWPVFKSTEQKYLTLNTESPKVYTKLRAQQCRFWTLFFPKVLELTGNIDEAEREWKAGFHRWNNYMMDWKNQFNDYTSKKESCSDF

[2] = target: Amyloid-beta precursor protein (Homo sapiens) (UniProt P05067); assay: Inhibition of self-induced amyloid beta (1-42) aggregation (unknown origin) at 25 uM after 48 hrs by thioflavin T fluorescence method
Amyloid-beta precursor protein (Homo sapiens), sequence (P05067 whole entry): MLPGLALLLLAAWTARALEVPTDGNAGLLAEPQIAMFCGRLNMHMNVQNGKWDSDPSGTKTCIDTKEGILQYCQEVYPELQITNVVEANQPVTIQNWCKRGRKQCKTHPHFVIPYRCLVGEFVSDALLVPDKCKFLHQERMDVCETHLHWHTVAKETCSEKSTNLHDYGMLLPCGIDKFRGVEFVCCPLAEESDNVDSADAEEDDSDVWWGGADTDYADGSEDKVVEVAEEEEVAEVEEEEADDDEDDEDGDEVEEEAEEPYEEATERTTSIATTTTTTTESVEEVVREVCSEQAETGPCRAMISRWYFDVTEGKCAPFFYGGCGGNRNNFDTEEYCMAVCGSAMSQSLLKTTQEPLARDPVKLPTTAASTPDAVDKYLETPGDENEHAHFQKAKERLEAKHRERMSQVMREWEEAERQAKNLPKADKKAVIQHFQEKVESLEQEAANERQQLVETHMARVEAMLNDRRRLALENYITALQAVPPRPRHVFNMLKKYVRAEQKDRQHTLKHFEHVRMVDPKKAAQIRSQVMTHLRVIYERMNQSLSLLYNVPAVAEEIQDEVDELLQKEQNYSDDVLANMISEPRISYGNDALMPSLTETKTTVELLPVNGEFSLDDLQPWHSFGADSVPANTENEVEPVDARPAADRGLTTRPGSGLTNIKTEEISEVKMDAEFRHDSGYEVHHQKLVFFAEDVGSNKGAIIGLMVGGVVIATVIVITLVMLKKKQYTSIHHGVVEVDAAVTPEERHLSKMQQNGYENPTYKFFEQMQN
Procedure, shortened: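 Thioflavin T fluorometric assay of self-induced Aβ1–42 aggregation, with test compounds and the curcumin reference each at 25. Results are reported as percent inhibition of aggregation.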

[3] = Selectivity ratio of IC50 for equine BuChE to IC50 for electric eel AChE
Procedure, shortened: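 Both IC50 values come from Ellman's method, using AChE from electric eel and BuChE from equine serum. Selectivity for AChE is calculated as IC50(BuChE)/IC50(AChE).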

[4] = Lipophilicity, log P of the compound by […]; type: physicochemical; conditions: octanol/water
[5] = target: Acetylcholinesterase (Electrophorus electricus) (UniProt O42275); assay: Mixed-type of inhibition in electric eel AChE at 0.5 to 2 uM by Lineweaver-Burk plot method
Acetylcholinesterase (Electrophorus electricus), sequence (O42275 24-633 limits assumed): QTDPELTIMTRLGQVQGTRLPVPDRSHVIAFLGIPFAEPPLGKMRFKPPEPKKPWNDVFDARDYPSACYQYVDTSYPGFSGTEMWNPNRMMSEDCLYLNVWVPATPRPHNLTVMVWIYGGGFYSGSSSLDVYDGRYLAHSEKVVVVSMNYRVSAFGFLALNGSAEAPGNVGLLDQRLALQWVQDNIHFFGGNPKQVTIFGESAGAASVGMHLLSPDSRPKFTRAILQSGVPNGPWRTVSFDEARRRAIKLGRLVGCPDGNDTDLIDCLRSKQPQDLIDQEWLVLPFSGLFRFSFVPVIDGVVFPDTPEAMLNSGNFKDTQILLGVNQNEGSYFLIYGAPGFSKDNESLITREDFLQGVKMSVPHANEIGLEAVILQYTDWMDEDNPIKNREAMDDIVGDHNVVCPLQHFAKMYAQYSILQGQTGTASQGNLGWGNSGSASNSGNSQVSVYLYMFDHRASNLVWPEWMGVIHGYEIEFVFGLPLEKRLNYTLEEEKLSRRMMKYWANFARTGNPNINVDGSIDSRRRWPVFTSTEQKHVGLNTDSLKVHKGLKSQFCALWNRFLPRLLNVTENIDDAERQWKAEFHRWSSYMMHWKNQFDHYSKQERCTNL

[6] = Metal chelating activity of the compound assessed as Zn2+ complex formation after 20 mins by UV-vis spectrophotometry; type: physicochemical
[7] = target: Cholinesterase (Equus caballus) (UniProt P81908); assay: Non-competitive inhibition in equine BuChE at 10 to 40 uM by Lineweaver-Burk plot method
Cholinesterase (Equus caballus), sequence (P81908 whole entry): as the sequence (P81908 whole entry) above

[8] = target: Cholinesterase (Equus caballus) (UniProt P81908); assay: Mixed-type of inhibition in equine BuChE at 10 to 40 uM by Lineweaver-Burk plot method

Compound | IC50 [1] [µg/mL] | IC50 (Acetylcholinesterase) [nM] | IC50 (Cholinesterase) [nM] | inhibition [2] [%] | Ratio IC50 [3] | logP [4] | inhibition [5] | Activity [6] | inhibition [7] | inhibition [8]
Cc1c(C)c2c(c(C)c1O)CC[C@@](C)(CCC[C@H](C)CCC[C@H](C)CCCC(C)C)O2 [ALPHA-TOCOPHEROL] | 31.74 (≈ 73.7 µM) | – | – | – | – | – | – | – | – | –
COc1cc2c(cc1OC)C(=O)C(C(=O)Nc1ccccc1Br)C2 (centres undefined) | 65.44 (≈ 168 µM) | 120 | 3400 | 52.8 | 28.3 | 3.03 | – | – | – | –
COc1cc2c(cc1OC)C(=O)C(C(=O)Nc1cccc(F)c1)C2 (centres undefined) | 58.11 (≈ 176 µM) | 247 | 2250 | 38.7 | 9.1 | 2.36 | – | – | – | –
CCc1ccc(NC(=O)C2Cc3cc(OC)c(OC)cc3C2=O)cc1 (centres undefined) | 76.15 (≈ 224 µM) | 650 | 2960 | 32.1 | 4.6 | 3.11 | – | – | – | –
CCOc1ccc(NC(=O)C2Cc3cc(OC)c(OC)cc3C2=O)cc1 (centres undefined) | 48.16 (≈ 136 µM) | 580 | 2610 | 40.8 | 4.5 | 2.42 | – | – | – | –
Cc1c(C)c2c(c(C)c1O)CCC(C)(C(=O)O)O2 (centres undefined) [TROLOX] | 20.87 (≈ 83.4 µM) | – | – | – | – | – | – | – | – | –
COc1cc2c(cc1OC)C(=O)C(C(=O)Nc1ccc(F)cc1)C2 (centres undefined) | 54.96 (≈ 167 µM) | 110 | 2650 | 45.4 | 24.1 | 2.36 | – | – | – | –
CCc1cccc(NC(=O)C2Cc3cc(OC)c(OC)cc3C2=O)c1 (centres undefined) | 64.11 (≈ 189 µM) | 670 | 2980 | 27.4 | 4.4 | 3.11 | – | – | – | –
COc1cc2c(cc1OC)C(=O)C(C(=O)Nc1cccc(Br)c1)C2 (centres undefined) | 58.88 (≈ 151 µM) | 330 | 2430 | 31.9 | 7.4 | 3.03 | – | – | – | –
COc1ccc(NC(=O)C2Cc3cc(OC)c(OC)cc3C2=O)cc1 (centres undefined) | 49.47 (≈ 145 µM) | 530 | 2900 | 34.5 | 5.5 | 2.08 | – | – | – | –
COc1cc2c(cc1OC)C(=O)C(C(=O)Nc1ccccc1F)C2 (centres undefined) | 75.68 (≈ 230 µM) | 80 | 3210 | 55.3 | 40.1 | 2.36 | Active | Active | – | –
CCc1ccccc1NC(=O)C1Cc2cc(OC)c(OC)cc2C1=O (centres undefined) | 55 (≈ 162 µM) | 860 | 6290 | 21.8 | 7.3 | 3.11 | – | – | – | –
CCOc1ccccc1NC(=O)C1Cc2cc(OC)c(OC)cc2C1=O (centres undefined) | 63.67 (≈ 179 µM) | 770 | 6620 | 38.1 | 8.6 | 2.42 | – | – | – | –
COc1cc2c(cc1OC)C(=O)C(C(=O)Nc1ccccc1Cl)C2 (centres undefined) | 65.92 (≈ 191 µM) | 300 | 7100 | 40.4 | 23.7 | 2.76 | – | – | – | –
COc1cc2c(cc1OC)C(=O)C(C(=O)Nc1ccc(C)cc1)C2 (centres undefined) | 67.82 (≈ 208 µM) | 840 | 2500 | 26.8 | 3.2 | 2.69 | – | – | – | –
COc1cc2c(cc1OC)C(=O)C(C(=O)Nc1cccc(C)c1)C2 (centres undefined) | 55.83 (≈ 172 µM) | 770 | 2240 | 19.1 | 2.9 | 2.69 | – | – | – | –
COc1ccccc1NC(=O)C1Cc2cc(OC)c(OC)cc2C1=O (centres undefined) | 45.76 (≈ 134 µM) | 700 | 4810 | 25.6 | 6.9 | 2.08 | – | – | – | –
COc1cccc(NC(=O)C2Cc3cc(OC)c(OC)cc3C2=O)c1 (centres undefined) | 38.94 (≈ 114 µM) | 540 | 2100 | 30.2 | 3.9 | 2.08 | – | Active | Active | Active
CCOc1cccc(NC(=O)C2Cc3cc(OC)c(OC)cc3C2=O)c1 (centres undefined) | 44.89 (≈ 126 µM) | 780 | 3870 | 28.3 | 5 | 2.42 | – | – | – | –
COc1cc2c(cc1OC)C(=O)C(C(=O)Nc1ccc(Cl)cc1)C2 (centres undefined) | 56.76 (≈ 164 µM) | 500 | 4400 | 38.2 | 8.8 | 2.76 | – | – | – | –
COc1cc2c(cc1OC)C(=O)C(C(=O)Nc1ccc(Br)cc1)C2 (centres undefined) | 72.14 (≈ 185 µM) | 140 | 3660 | 47.6 | 26.1 | 3.03 | – | – | – | –
COc1cc2c(cc1OC)C(=O)C(C(=O)Nc1ccccc1C)C2 (centres undefined) | 43.74 (≈ 134 µM) | 360 | 3060 | 40.3 | 8.5 | 2.69 | – | – | – | –
COc1cc2c(cc1OC)C(=O)C(C(=O)Nc1ccccc1)C2 (centres undefined) | 61.28 (≈ 197 µM) | 920 | 3150 | 14.3 | 3.4 | 2.2 | – | – | – | –
COc1cc2c(cc1OC)C(=O)C(C(=O)Nc1cccc(Cl)c1)C2 (centres undefined) | 76.32 (≈ 221 µM) | 470 | 2240 | 37.4 | 4.8 | 2.76 | – | – | – | –
